Source: ChEMBL document CHEMBL1140861, “Short antisense oligonucleotides with novel 2'-4' conformationaly restricted nucleoside analogues show improved potency without increased toxicity in animals” (J Med Chem, 2009)
Blank lines part the entries; values can stand above or below the molecule they belong to. Active and inactive are the calls of the source. The calls are words filed in the database; no cut-off is given here.

What was measured:
Mus musculus [1] = assay: Reduction of PTEN mRNA level in BALB/c mouse liver at 37 mg/kg, ip after 72 hrs; assay type: functional, organism-based; design: dose 37 mg/kg
Mus musculus [2] = assay: Hepatotoxicity in BALB/c mouse assessed as increase in liver ALT level at 60 mg/kg, ip after 72 hrs; assay type: toxicity, organism-based; design: dose 60 mg/kg, route intraperitoneal; details: in vivo
Mus musculus [3] = assay: Reduction of PTEN mRNA level in BALB/c mouse liver at 60 mg/kg, ip after 72 hrs; assay type: functional, organism-based; design: dose 60 mg/kg
bEND = assay: Reduction in mouse PTEN mRNA level expressed in mouse bEND cells; assay type: functional, cell-based
Procedure, shortened: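 bEND mouse brain endothelial cells transfected with ASO using lipofectin; PTEN mRNA reduction measured over a dose range; IC50 taken from dose-response curves.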

Mus musculus [4] = species on record: Mus musculus; assay: Binding affinity to mouse PTEN mRNA assessed as melting temperature
Procedure, shortened: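 Tm of ASO–RNA duplex, i.e. melting temperature of the ASO hybridised to its complementary RNA.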

Mus musculus [5] = assay: Reduction of PTEN mRNA level in ip dosed BALB/c mouse liver after 72 hrs; assay type: functional

Compound: Cc1cn([C@@H]2O[C@@]3(COP(O)(=S)O[C@H]4[C@H]5OC[C@]4(COP(O)(=S)O[C@@H]4[C@H](O)[C@@H](COP(O)(=S)O[C@H]6[C@@H](O)[C@H](n7cnc8c(=O)[nH]c(N)nc87)O[C@@H]6COP(O)(=S)O[C@H]6[C@@H](O)[C@H](n7ccc(N)nc7=O)O[C@@H]6COP(O)(=S)O[C@H]6[C@@H](O)[C@H](n7ccc(N)nc7=O)O[C@@H]6COP(O)(=S)O[C@H]6C[C@H](n7cc(C)c(=O)[nH]c7=O)O[C@@H]6COP(O)(=S)O[C@H]6[C@@H](O)[C@H](n7ccc(N)nc7=O)O[C@@H]6COP(O)(=S)O[C@H]6C[C@H](n7cc(C)c(=O)[nH]c7=O)O[C@@H]6COP(O)(=S)O[C@H]6[C@@H](O)[C@H](n7cnc8c(=O)[nH]c(N)nc87)O[C@@H]6COP(O)(=S)O[C@H]6[C@@H](O)[C@H](n7cnc8c(=O)[nH]c(N)nc87)O[C@@H]6COP(O)(=S)O[C@H]6[C@@H](O)[C@H](n7cnc8c(N)ncnc87)O[C@@H]6COP(O)(=S)O[C@H]6[C@H]7OC[C@]6(COP(O)(=S)O[C@H]6[C@H]8OC[C@]6(COP(O)(=S)O[C@H]6[C@H]9OC[C@]6(CO)O[C@H]9n6cc(C)c(=O)[nH]c6=O)O[C@H]8n6cc(C)c(=O)[nH]c6=O)O[C@H]7n6cc(C)c(=O)[nH]c6=O)O[C@H]4n4cnc6c(N)ncnc64)O[C@H]5n4cc(C)c(=O)[nH]c4=O)CO[C@@H]2[C@@H]3OP(O)(=S)OC[C@@]23CO[C@@H]([C@H](n4cnc5c(=O)[nH]c(N)nc54)O2)[C@@H]3O)c(=O)nc1N (stereo partly drawn)
Activity (Mus musculus [1]): Active
Activity (Mus musculus [2]): Non-toxic
Activity (Mus musculus [3]): Active

IC50 (bEND): 6 nM
Tm (Mus musculus [4]): 56.9 °C
Compound: COC[C@H]1O[C@H]2[C@H](n3cc(C)c(N)nc3=O)O[C@]1(COP(O)(=S)O[C@H]1[C@H]3O[C@H](COC)[C@]1(COP(O)(=S)O[C@H]1C[C@H](n4cc(C)c(=O)[nH]c4=O)O[C@@H]1COP(O)(=S)O[C@H]1[C@@H](O)[C@H](n4cnc5c4N=CNC5N)O[C@@H]1COP(O)(=S)O[C@H]1[C@@H](O)[C@H](n4cnc5c(=O)[nH]c(N)nc54)O[C@@H]1COP(O)(=S)O[C@H]1[C@@H](O)[C@H](n4ccc(N)nc4=O)O[C@@H]1COP(O)(=S)O[C@H]1[C@@H](O)[C@H](n4cnc5c(N)ncnc54)O[C@@H]1COP(O)(=S)O[C@H]1[C@@H](O)[C@H](n4ccc(N)nc4=O)O[C@@H]1COP(O)(=S)O[C@H]1C[C@H](n4cc(C)c(=O)[nH]c4=O)O[C@@H]1COP(O)(=S)O[C@H]1[C@@H](O)[C@H](n4cnc5c(=O)[nH]c(N)nc54)O[C@@H]1COP(O)(=S)O[C@H]1[C@@H](O)[C@H](n4cnc5c(=O)[nH]c(N)nc54)O[C@@H]1COP(O)(=S)O[C@H]1[C@@H](O)[C@H](n4ccc(N)nc4=O)O[C@@H]1COP(O)(=S)O[C@H]1[C@H]4O[C@H](COC)[C@]1(COP(O)(=S)O[C@H]1[C@H]5O[C@H](COC)[C@]1(CO)O[C@H]5n1ccc(=O)[nH]c1=O)O[C@H]4n1cc(C)c(N)nc1=O)O[C@H]3n1ccc(=O)[nH]c1=O)[C@H]2O (stereo partly drawn)
ED50 (Mus musculus [5]): 29 mg/kg

Compound: COCCO[C@@H]1[C@H](O)[C@@H](COP(O)(=S)O[C@H]2[C@@H](OCCOC)[C@H](n3cc(C)c(N)nc3=O)O[C@@H]2COP(O)(=S)O[C@H]2[C@@H](OCCOC)[C@H](n3cc(C)c(=O)[nH]c3=O)O[C@@H]2COP(O)(=S)O[C@H]2[C@@H](OCCOC)[C@H](n3cc(C)c(=O)[nH]c3=O)O[C@@H]2COP(O)(=S)O[C@H]2[C@@H](OCCOC)[C@H](n3cc(C)c(N)nc3=O)O[C@@H]2COP(O)(=S)O[C@H]2[C@@H](O)[C@H](n3cc(C)c(N)nc3=O)O[C@@H]2COP(O)(=S)O[C@H]2[C@@H](O)[C@H](n3cc(C)c(N)nc3=O)O[C@@H]2COP(O)(=S)O[C@H]2C[C@H](n3cc(C)c(=O)[nH]c3=O)O[C@@H]2COP(O)(=S)O[C@H]2[C@@H](O)[C@H](n3cnc4c(=O)[nH]c(N)nc43)O[C@@H]2COP(O)(=S)O[C@H]2[C@@H](O)[C@H](n3cnc4c(N)ncnc43)O[C@@H]2COP(O)(=S)O[C@@H]2[C@H](O)[C@@H](COP(O)(=S)O[C@H]3[C@@H](O)[C@H](n4cnc5c(=O)[nH]c(N)nc54)O[C@@H]3COP(O)(=S)O[C@H]3[C@@H](O)[C@H](n4cnc5c(=O)[nH]c(N)nc54)O[C@@H]3COP(O)(=S)O[C@H]3C[C@H](n4cc(C)c(=O)[nH]c4=O)O[C@@H]3COP(O)(=S)O[C@H]3C[C@H](n4cc(C)c(=O)[nH]c4=O)O[C@@H]3COP(O)(=S)O[C@H]3[C@@H](OCCOC)[C@H](n4cc(C)c(=O)[nH]c4=O)O[C@@H]3COP(O)(=S)O[C@H]3[C@@H](OCCOC)[C@H](n4cc(C)c(N)nc4=O)O[C@@H]3COP(O)(=S)O[C@H]3[C@@H](OCCOC)[C@H](n4ccc(N)nc4=O)O[C@@H]3COP(O)(=S)O[C@H]3[C@@H](OCCOC)[C@H](n4cc(C)c(N)nc4=O)O[C@@H]3COP(O)(=S)O[C@H]3[C@@H](OCCOC)[C@H](n4cc(C)c(N)nc4=O)O[C@@H]3CO)O[C@H]2n2cnc3c(N)ncnc32)O[C@H]1n1cc(C)c(N)nc1=O (stereo partly drawn)
Activity (Mus musculus [1]): Active
Activity (Mus musculus [2]): Non-toxic
Activity (Mus musculus [3]): Active

Compound: Cc1cn([C@@H]2O[C@@]3(COP(O)(=S)O[C@H]4[C@H]5OC[C@]4(CO)O[C@H]5n4cc(C)c(N)nc4=O)CO[C@@H]2[C@@H]3OP(O)(=S)OC[C@H]2O[C@@H](n3cnc4c(N)ncnc43)[C@H](O)[C@@H]2OP(O)(=S)OC[C@H]2O[C@@H](n3cnc4c(=O)[nH]c(N)nc43)[C@H](O)[C@@H]2OP(O)(=S)OC[C@H]2O[C@@H](n3cnc4c(=O)[nH]c(N)nc43)[C@H](O)[C@@H]2OP(O)(=S)OC[C@H]2O[C@@H](n3cc(C)c(=O)[nH]c3=O)C[C@@H]2OP(O)(=S)OC[C@H]2O[C@@H](n3ccc(N)nc3=O)[C@H](O)[C@@H]2OP(O)(=S)OC[C@H]2O[C@@H](n3ccc(N)nc3=O)[C@H](O)[C@@H]2OP(O)(=S)OC[C@H]2O[C@@H](n3ccc(N)nc3=O)[C@H](O)[C@@H]2OP(O)(=S)OC[C@H]2O[C@@H](n3cnc4c(=O)[nH]c(N)nc43)[C@H](O)[C@@H]2OP(O)(=S)OC[C@H]2O[C@@H](n3cnc4c(=O)[nH]c(N)nc43)[C@H](O)[C@@H]2OP(O)(=S)OC[C@H]2O[C@@H](n3cc(C)c(=O)[nH]c3=O)C[C@@H]2OP(O)(=S)OC[C@@]23CO[C@@H]([C@H](n4cc(C)c(=O)[nH]c4=O)O2)[C@@H]3OP(O)(=S)OC[C@@]23CO[C@@H]([C@H](n4ccc(N)nc4=O)O2)[C@@H]3O)c(=O)nc1N (stereo partly drawn)
Activity (Mus musculus [1]): Active
Activity (Mus musculus [2]): Non-toxic
Activity (Mus musculus [3]): Active

Compound: Cc1cn([C@@H]2O[C@@]3(COP(O)(=S)O[C@H]4[C@H]5OC[C@]4(COP(O)(=S)O[C@@H]4[C@H](O)[C@@H](COP(O)(=S)O[C@H]6[C@@H](O)[C@H](n7cnc8c(=O)[nH]c(N)nc87)O[C@@H]6COP(O)(=S)O[C@H]6[C@@H](O)[C@H](n7ccc(N)nc7=O)O[C@@H]6COP(O)(=S)O[C@H]6[C@@H](O)[C@H](n7ccc(N)nc7=O)O[C@@H]6COP(O)(=S)O[C@H]6C[C@H](n7cc(C)c(=O)[nH]c7=O)O[C@@H]6COP(O)(=S)O[C@H]6[C@@H](O)[C@H](n7ccc(N)nc7=O)O[C@@H]6COP(O)(=S)O[C@H]6C[C@H](n7cc(C)c(=O)[nH]c7=O)O[C@@H]6COP(O)(=S)O[C@H]6[C@@H](O)[C@H](n7cnc8c(=O)[nH]c(N)nc87)O[C@@H]6COP(O)(=S)O[C@H]6[C@@H](O)[C@H](n7cnc8c(=O)[nH]c(N)nc87)O[C@@H]6COP(O)(=S)O[C@H]6[C@@H](O)[C@H](n7cnc8c(N)ncnc87)O[C@@H]6COP(O)(=S)O[C@H]6[C@H]7OC[C@]6(COP(O)(=S)O[C@H]6[C@H]8OC[C@]6(CO)O[C@H]8n6cc(C)c(=O)[nH]c6=O)O[C@H]7n6cc(C)c(=O)[nH]c6=O)O[C@H]4n4cnc6c(N)ncnc64)O[C@H]5n4cc(C)c(=O)[nH]c4=O)CO[C@@H]2[C@@H]3O)c(=O)nc1N (stereo partly drawn)
Activity (Mus musculus [1]): Active
Activity (Mus musculus [2]): Non-toxic
Activity (Mus musculus [3]): Active

Compound: Cc1cn([C@@H]2O[C@@]3(COP(O)(=S)O[C@H]4[C@H]5OC[C@]4(COP(O)(=S)O[C@@H]4[C@H](O)[C@@H](COP(O)(=S)O[C@H]6[C@@H](O)[C@H](n7cnc8c(=O)[nH]c(N)nc87)O[C@@H]6COP(O)(=S)O[C@H]6[C@@H](O)[C@H](n7ccc(N)nc7=O)O[C@@H]6COP(O)(=S)O[C@H]6[C@@H](O)[C@H](n7ccc(N)nc7=O)O[C@@H]6COP(O)(=S)O[C@H]6C[C@H](n7cc(C)c(=O)[nH]c7=O)O[C@@H]6COP(O)(=S)O[C@H]6[C@@H](O)[C@H](n7ccc(N)nc7=O)O[C@@H]6COP(O)(=S)O[C@H]6C[C@H](n7cc(C)c(=O)[nH]c7=O)O[C@@H]6COP(O)(=S)O[C@H]6[C@@H](O)[C@H](n7cnc8c(=O)[nH]c(N)nc87)O[C@@H]6COP(O)(=S)O[C@H]6[C@@H](O)[C@H](n7cnc8c(=O)[nH]c(N)nc87)O[C@@H]6COP(O)(=S)O[C@H]6[C@@H](O)[C@H](n7cnc8c(N)ncnc87)O[C@@H]6COP(O)(=S)O[C@H]6[C@H]7OC[C@]6(COP(O)(=S)O[C@H]6[C@H]8OC[C@]6(COP(O)(=S)O[C@H]6[C@H]9OC[C@]6(CO)O[C@H]9n6cc(C)c(=O)[nH]c6=O)O[C@H]8n6cc(C)c(=O)[nH]c6=O)O[C@H]7n6cc(C)c(=O)[nH]c6=O)O[C@H]4n4cnc6c(N)ncnc64)O[C@H]5n4cc(C)c(=O)[nH]c4=O)CO[C@@H]2[C@@H]3O)c(=O)nc1N (stereo partly drawn)
Activity (Mus musculus [1]): Active
Activity (Mus musculus [2]): Non-toxic
Activity (Mus musculus [3]): Active
